What was measured:
Assay type in all cases: functional
IGROV-1 = assay: Growth inhibition of human IGROV1 cells after 48 hrs by sulforhodamine B assay; conditions: IGROV-1, 48 h
Outline: (§1)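 NCI-60 screen: cells in RPMI 1640 with 5% FBS and 2 mM glutamine, 5000–40,000 cells/well, preincubated 24 h. Five concentrations (10-fold dilutions; 100 to 0.001 µM) applied for 48 h at 37 °C. TCA fixation, SRB stain, absorbance at 515 nm. Time-zero plates included; GI50 where 100×(T−T0)/(C−T0)=50.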

COLO 205 = assay: Growth inhibition of human COLO205 cells after 48 hrs by sulforhodamine B assay; conditions: COLO 205, 48 h; outline: as §1
DU-145 = assay: Growth inhibition of human DU145 cells after 48 hrs by sulforhodamine B assay; conditions: DU-145, 48 h; outline: as §1
SW-620 = assay: Growth inhibition of human SW620 cells assessed as cell growth at 10 uM after 48 hrs by sulforhodamine B assay; conditions: SW-620, 48 h, read-out: Activity
Outline: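 Single-dose NCI-60 test at 10 µM. Cells were grown in RPMI 1640 with 5% FBS and 2 mM L-glutamine, preincubated 24 h, with T0 plates TCA-fixed. Exposure was 48 h at 37 °C, 5% CO2. Cells were fixed with cold TCA (final 10%, 4 °C, 60 min), stained with SRB and read at 515 nm. Percent growth was taken relative to T0 and untreated control; negative values denote cell kill.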

CAKI-1 = assay: Growth inhibition of human CAKI-1 cells assessed as cell growth at 10 uM after 48 hrs by sulforhodamine B assay; conditions: CAKI-1, 48 h, read-out: Activity
Outline: (§2)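 NCI-60 single-dose screen at 10 µM: cells in RPMI 1640 with 5% FBS, preincubated 24 h, then exposed 48 h at 37 °C. TCA fixation (16% final for suspension cells), SRB staining, absorbance 515 nm. Percent growth relative to time-zero and untreated control plates; negative values indicate cell kill.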

MDA-MB-231 = assay: Growth inhibition of human MDA-MB-231 cells assessed as cell growth at 10 uM after 48 hrs by sulforhodamine B assay; conditions: MDA-MB-231, 48 h, read-out: Activity
Outline: (§3)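 Single-dose NCI-60 screen: adherent cells in RPMI 1640 with 5% FBS were exposed to 10 µM for 48 h at 37 °C after a 24 h preincubation. They were fixed in situ with cold TCA (10% final), stained with 0.4% SRB in 1% acetic acid, solubilized in 10 mM Tris base, and read at 515 nm. Percent growth was taken relative to time-zero and control plates.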

HCT-15 = assay: Growth inhibition of human HCT15 cells assessed as cell growth at 10 uM after 48 hrs by sulforhodamine B assay; conditions: HCT-15, 48 h, read-out: Activity; outline: as §2
SK-MEL-5 = assay: Growth inhibition of human SK-MEL-5 cells assessed as cell growth at 10 uM after 48 hrs by sulforhodamine B assay; conditions: SK-MEL-5, 48 h, read-out: Activity; outline: as §3
KM12 = assay: Growth inhibition of human KM12 cells after 48 hrs by sulforhodamine B assay; conditions: KM12, 48 h; outline: as §1
NCI-H23 = assay: Growth inhibition of human NCI-H23 cells assessed as cell growth at 10 uM after 48 hrs by sulforhodamine B assay; conditions: NCI-H23, 48 h, read-out: Activity; outline: as §3
HOP-92 = assay: Growth inhibition of human HOP92 cells assessed as cell growth at 10 uM after 48 hrs by sulforhodamine B assay; conditions: HOP-92, 48 h, read-out: Activity; outline: as §2
TK-10 = assay: Growth inhibition of human TK10 cells after 48 hrs by sulforhodamine B assay; conditions: TK-10, 48 h
Outline: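 NCI-60 five-dose screen. Cells were grown in RPMI 1640 with 5% FBS and 2 mM L-glutamine, plated at 5000–40,000 cells/well and incubated 24 h before dosing, with T0 plates TCA-fixed. DMSO stocks were diluted to doses of […] and exposed 48 h at 37 °C, 5% CO2. Cells were fixed with cold TCA (final 10%, 60 min, 4 °C), stained with 0.4% SRB in 1% acetic acid for 10 min, solubilized in 10 mM trizma base and read at 515 nm. GI50 is where 100×(T−T0)/(C−T0)=50.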

LOX IMVI = assay: Growth inhibition of human LOXIMVI cells after 48 hrs by sulforhodamine B assay; outline: as §1
A549 = assay: Growth inhibition of human A549/ATCC cells after 48 hrs by sulforhodamine B assay; conditions: A549, 48 h; outline: as §1
BT-549 = assay: Growth inhibition of human BT549 cells assessed as cell growth at 10 uM after 48 hrs by sulforhodamine B assay; conditions: BT-549, 48 h, read-out: Activity; outline: as §2
OVCAR-8 = assay: Growth inhibition of human OVCAR8 cells assessed as cell growth at 10 uM after 48 hrs by sulforhodamine B assay; conditions: OVCAR-8, 48 h, read-out: Activity; outline: as §3
[1] = Growth inhibition of human HCC2998 cells assessed as cell growth at 10 uM after 48 hrs by sulforhodamine B assay; conditions: HCC 2998, 48 h, read-out: Activity; outline: as §2
SK-MEL-2 = assay: Growth inhibition of human SK-MEL-2 cells assessed as cell growth at 10 uM after 48 hrs by sulforhodamine B assay; conditions: SK-MEL-2, 48 h, read-out: Activity; outline: as §3
OVCAR-3 = assay: Growth inhibition of human OVCAR3 cells after 48 hrs by sulforhodamine B assay; conditions: OVCAR-3, 48 h
Outline: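 NCI-60 panel cells grown in RPMI 1640 with 5% FBS and 2 mM L-glutamine, seeded at 5000–40,000 cells/well and preincubated 24 h. Five 10-fold dilutions (0.001–100 µM) from DMSO stocks were added for 48 h at 37 °C. Adherent cells were fixed with cold TCA (10% final) for 60 min at 4 °C, stained with 0.4% SRB, and read at 515 nm. GI50 was set where 100×(T−T0)/(C−T0)=50.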

CCRF-CEM = assay: Growth inhibition of human CCRF-CEM cells assessed as cell growth at 10 uM after 48 hrs by sulforhodamine B assay; conditions: read-out: Activity; outline: as §2
SR = assay: Growth inhibition of human SR cells assessed as cell growth at 10 uM after 48 hrs by sulforhodamine B assay; conditions: read-out: Activity
Outline: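 Suspension line in RPMI 1640 with 5% FBS, single 10 µM dose for 48 h. Settled cells were fixed with TCA (final 16%), then SRB-stained and read at 515 nm. Percent growth was taken versus T0 and control; negative values denote cytotoxicity.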

HCT-116 = assay: Growth inhibition of human HCT116 cells after 48 hrs by sulforhodamine B assay; conditions: HCT-116, 48 h; outline: as §1
OVCAR-4 = assay: Growth inhibition of human OVCAR4 cells assessed as cell growth at 10 uM after 48 hrs by sulforhodamine B assay; conditions: OVCAR-4, 48 h, read-out: Activity; outline: as §3
RXF 393 = assay: Growth inhibition of human RXF393 cells assessed as cell growth at 10 uM after 48 hrs by sulforhodamine B assay; conditions: RXF 393, 48 h, read-out: Activity; outline: as §3

Structure (SMILES)	growth at 10 µM (SW-620) [%]	growth at 10 µM (CAKI-1) [%]	growth at 10 µM (MDA-MB-231) [%]	growth at 10 µM (HCT-15) [%]	growth at 10 µM (SK-MEL-5) [%]	growth at 10 µM (NCI-H23) [%]	growth at 10 µM (HOP-92) [%]	growth at 10 µM (BT-549) [%]	growth at 10 µM (OVCAR-8) [%]	growth at 10 µM [1] [%]	growth at 10 µM (SK-MEL-2) [%]	growth at 10 µM (CCRF-CEM) [%]	growth at 10 µM (SR) [%]	growth at 10 µM (OVCAR-4) [%]	growth at 10 µM (RXF 393) [%]	further results
CC(C)=CCC/C(C)=C/CC/C(C)=C/CC[C@]1(C)CCc2c3c(cc(C)c2O1)OCN(C1CCN(Cc2ccccc2)CC1)C3	100	75.3	18.2	86.4	110	38.7	37.4	109	-85.8	-36.1	109	2.34	-35	59	–	GI50 (IGROV-1): 1.56 µM; GI50 (COLO 205): 2 µM; GI50 (DU-145): 1.89 µM; GI50 (KM12): 0.699 µM; GI50 (TK-10): 1.71 µM; GI50 (LOX IMVI): 0.337 µM; GI50 (A549): 1.57 µM; GI50 (OVCAR-3): 1.39 µM; GI50 (HCT-116): 0.576 µM
CC(C)=CCC/C(C)=C/CC/C(C)=C/CC[C@]1(C)CCc2c3c(cc(C)c2O1)OCN(CCCCCCCCCCO)C3	104	77.9	119	96.9	85.2	90.8	–	102	74.6	98.5	86.4	49.5	3.3	92.1	52.6	–
CC(C)=CCC/C(C)=C/CC/C(C)=C/CC[C@]1(C)CCc2cc(O)c(C)c(C)c2O1 [GAMMA-TOCOTRIENOL]	110	89.5	108	102	99.1	92.8	92	141	112	115	91.3	84	85.5	102	84.1	–
CC(C)=CCC/C(C)=C/CC/C(C)=C/CC[C@]1(C)CCc2c3c(c(C)c(C)c2O1)OCN(CCCCCCCCCCO)C3	105	78.9	112	91.1	95.6	90.9	93.7	108	89.7	97.9	82.3	87.7	51.9	105	83.1	–
COc1ccc(CCN2COc3c(C)c(C)c4c(c3C2)CC[C@@](C)(CC/C=C(\C)CC/C=C(\C)CCC=C(C)C)O4)cc1OC	101	88.5	96.1	102	107	102	106	115	101	70.5	120	78	54.6	98.4	–	–

— ChEMBL document CHEMBL2380254, “Optimization of tocotrienols as antiproliferative and antimigratory leads” (Eur J Med Chem, 2013)
